Data: ChEMBL document CHEMBL3232988, “Design, synthesis and biological evaluation of a series of pyrano chalcone derivatives containing indole moiety as novel anti-tubulin agents” (Bioorg Med Chem, 2014)
pIC50: −log10 of the molar value. The source made the active and inactive calls. The rule behind the calls is not given here.

Columns and labels:
HepG2 [1] = experiment: Antiproliferative activity against human HepG2 cells after 24 hrs by MTT assay; assay type: functional, cell-based; settings: HepG2, 24 h
Outline: (§1)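 Seeded at 1 × 10⁴ cells per well, incubated 24 h before treatment. MTT (20 µL of 5 mg/mL in PBS) added per well and incubated until purple precipitate appeared. Medium removed, precipitate dissolved in 150 µL DMSO, shaken 10 min, absorbance read at 570 nm. Growth expressed as percentage of untreated control.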

[2] = Antiproliferative activity against human […] cells after 24 hrs by MTT assay; assay type: functional, cell-based; outline: as §1
PC-3 = experiment: Antiproliferative activity against human PC3 cells after 24 hrs by MTT assay; assay type: functional, cell-based; settings: PC-3, 24 h; outline: as §1
A549 = experiment: Antiproliferative activity against human A549 cells after 24 hrs by MTT assay; assay type: functional, cell-based; settings: A549, 24 h; outline: as §1
K562 = experiment: Antiproliferative activity against human K562 cells after 24 hrs by MTT assay; assay type: functional, cell-based; settings: K562, 24 h; outline: as §1
HCT-116 = experiment: Antiproliferative activity against human HCT116 cells after 24 hrs by MTT assay; assay type: functional, cell-based; settings: HCT-116, 24 h; outline: as §1
SK-OV-3 = experiment: Antiproliferative activity against human SKOV3 cells after 24 hrs by MTT assay; assay type: functional, cell-based; settings: SK-OV-3, 24 h; outline: as §1
MCF7 = experiment: Antiproliferative activity against human MCF7 cells after 24 hrs by MTT assay; assay type: functional, cell-based; settings: MCF7, 24 h; outline: as §1
[3] = Antiproliferative activity against taxol resistant human HCT8 cells after 24 hrs by MTT assay; assay type: functional, cell-based; settings: HCT-8, 24 h; outline: as §1
[4] = Antiproliferative activity against vincristine resistant human HCT8 cells after 24 hrs by MTT assay; assay type: functional, cell-based; settings: HCT-8, 24 h; outline: as §1
[5] = Cytotoxicity against human LO2 cells after 24 hrs by MTT assay; assay type: cell-based; settings: L02, 24 h; outline: as §1
Rattus norvegicus = species on record: Rattus norvegicus; experiment: Inhibition of rat tubulin polymerization at 10 uM measured for 60 mins by luminometric analysis
HepG2 [6] = experiment: Cell cycle arrest in human HepG2 cells assessed as accumulation at G1-phase at 0.125 uM after 24 hrs by propidium iodide staining-based flow cytometric analysis (reference value: 42.5%); assay type: functional
Outline: (§2)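 HepG2 cells (2 × 10⁵) cultured 24 h, then given 0.1% DMSO vehicle or compound for 24 h. Fixed in ice-chilled methanol at least 30 min at 4 °C, washed twice with PBS, then stained 0.5 h at 37 °C in PBS with 1 mg/mL RNase A and propidium iodide. DNA content measured by flow cytometry for phase distribution.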

HepG2 [7] = experiment: Cell cycle arrest in human HepG2 cells assessed as accumulation at S-phase at 0.125 uM after 24 hrs by propidium iodide staining-based flow cytometric analysis (reference value: 32%); assay type: functional; outline: as §2
HepG2 [8] = experiment: Cell cycle arrest in human HepG2 cells assessed as accumulation at G2/M-phase at 0.125 uM after 24 hrs by propidium iodide staining-based flow cytometric analysis (reference value: 25.5%); assay type: functional; outline: as §2
HepG2 [9] = experiment: Cell cycle arrest in human HepG2 cells assessed as accumulation at S-phase at 0.25 uM after 24 hrs by propidium iodide staining-based flow cytometric analysis (reference value: 32%); assay type: functional; outline: as §2
HepG2 [10] = experiment: Cell cycle arrest in human HepG2 cells assessed as accumulation at G2/M-phase at 0.25 uM after 24 hrs by propidium iodide staining-based flow cytometric analysis (reference value: 25.5%); assay type: functional; outline: as §2
HepG2 [11] = experiment: Cell cycle arrest in human HepG2 cells assessed as accumulation at G1-phase at 0.375 uM after 24 hrs by propidium iodide staining-based flow cytometric analysis (reference value: 42.5%); assay type: functional; outline: as §2
HepG2 [12] = experiment: Cell cycle arrest in human HepG2 cells assessed as accumulation at S-phase at 0.375 uM after 24 hrs by propidium iodide staining-based flow cytometric analysis (reference value: 32%); assay type: functional; outline: as §2
HepG2 [13] = experiment: Cell cycle arrest in human HepG2 cells assessed as accumulation at G2/M-phase at 0.375 uM after 24 hrs by propidium iodide staining-based flow cytometric analysis (reference value: 25.5%); assay type: functional; outline: as §2
HepG2 [14] = experiment: Cell cycle arrest in human HepG2 cells assessed as accumulation at G1-phase at 0.50 uM after 24 hrs by propidium iodide staining-based flow cytometric analysis (reference value: 42.5%); assay type: functional; outline: as §2
HepG2 [15] = experiment: Cell cycle arrest in human HepG2 cells assessed as accumulation at S-phase at 0.50 uM after 24 hrs by propidium iodide staining-based flow cytometric analysis (reference value: 32%); assay type: functional; outline: as §2
HepG2 [16] = experiment: Cell cycle arrest in human HepG2 cells assessed as accumulation at G2/M-phase at 0.50 uM after 24 hrs by propidium iodide staining-based flow cytometric analysis (reference value: 25.5%); assay type: functional; outline: as §2
HepG2 [17] = experiment: Induction of apoptosis in human HepG2 cells after 48 hrs by propidium iodide staining-based flow cytometric analysis; assay type: functional, cell-based
HepG2 [18] = experiment: Antitumor activity against human HepG2 cells xenografted in BALB/c nude mouse assessed as tumor growth inhibition at 30 mg/kg, iv administered once every 2 days for 21 days measured every 3 days up to 35 days relative to control; assay type: functional; settings: read-out: TGI
Outline: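 Female BALB/c nude mice, six weeks old (16–18 g), inoculated in the right gluteal region with 1 × 10⁷ HepG2 cells in 0.1 mL DMEM. At 100 mm³, randomized into four groups of six. Tail-vein dosing every other day for 21 days; vehicle control on the same schedule; 5-Fu 5 mg/kg iv daily as reference. Caliper measurement every 3 days, volume = π/6 × length × width × width. Compared with control by t test.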

HepG2 [19] = experiment: Cell cycle arrest in human HepG2 cells assessed as accumulation at G2/M-phase after 24 hrs by propidium iodide staining-based flow cytometric analysis; assay type: functional; outline: as §2
HepG2 [20] = experiment: Antitumor activity against human HepG2 cells xenografted in BALB/c nude mouse assessed as tumor growth inhibition at 5 mg/kg, iv administered once every 2 days for 21 days measured every 3 days up to 35 days relative to control; assay type: functional; settings: read-out: TGI
Outline: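 Female BALB/c nude mice, six weeks old (16–18 g), inoculated in the right gluteal region with 1 × 10⁷ HepG2 cells in 0.1 mL DMEM. When tumours reached 100 mm³, mice were randomised into four groups of six. Dosing was by tail-vein injection; the vehicle group followed the test schedule. Tumours were measured by caliper every 3 days, with volume = π/6 × length × width × width.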

## CCC(=O)Oc1ccc(C(=O)/C=C/c2ccc3c(ccn3C)c2)c2c1C=CC(C)(C)O2
HepG2 [1]
  pIC50: 6.66
[2]
  pIC50: 5.74
PC-3
  pIC50: 6.19
A549
  pIC50: 6.17
K562
  pIC50: 6.10
HCT-116
  pIC50: 5.89
SK-OV-3
  pIC50: 6.64
MCF7
  pIC50: 5.82
[3]
  pIC50: 5.80
[4]
  pIC50: 6.35
[5]
  pIC50: < 5.00
Rattus norvegicus
  inhibition: Active
HepG2 [6]
  Activity: 30.7%
HepG2 [7]
  Activity: 43.1%
HepG2 [8]
  Activity: 26.2%
HepG2 [9]
  Activity: 35%
HepG2 [10]
  Activity: 60.7%
HepG2 [11]
  Activity: 2.5%
HepG2 [12]
  Activity: 22.5%
HepG2 [13]
  Activity: 75%
HepG2 [14]
  Activity: 1.6%
HepG2 [15]
  Activity: 12.4%
HepG2 [16]
  Activity: 86%
HepG2 [17]
  Activity: Dose-dependent effect
HepG2 [18]
  inhibition in vivo at 30 mg/kg: 56.6%
HepG2 [19]
  Activity: Dose-dependent effect

## O=c1[nH]cc(F)c(=O)[nH]1 [FLUOROURACIL]
HepG2 [20]
  inhibition in vivo at 5 mg/kg: 25.9%

## COc1ccc(C(=O)/C=C/c2cn(Cc3ccccc3F)c3ccccc23)c2c1C=CC(C)(C)O2
HepG2 [1]
  pIC50: 5.56

## COc1ccc(C(=O)/C=C/c2cccc3c2ccn3Cc2cccc(Cl)c2)c2c1C=CC(C)(C)O2
HepG2 [1]
  pIC50: < 5.00

## COc1ccc(C(=O)/C=C/c2ccc3ccn(Cc4cccc(Cl)c4)c3c2)c2c1C=CC(C)(C)O2
HepG2 [1]
  pIC50: < 5.00

## COc1ccc(C(=O)/C=C/c2cn(C)c3ccccc23)c2c1C=CC(C)(C)O2
HepG2 [1]
  pIC50: 5.65

## CCn1ccc2c(/C=C/C(=O)c3ccc(OC)c4c3OC(C)(C)C=C4)cccc21
HepG2 [1]
  pIC50: 5.26

## CC(C)c1ccc(S(=O)(=O)Oc2ccc(C(=O)/C=C/c3ccc4c(ccn4C)c3)c3c2C=CC(C)(C)O3)cc1
HepG2 [1]
  pIC50: 5.73

## COc1ccc(C(=O)/C=C/c2cn(Cc3ccccc3Cl)c3ccccc23)c2c1C=CC(C)(C)O2
HepG2 [1]
  pIC50: 5.71

## COc1ccc(C(=O)/C=C/c2cn(CC(C)C)c3ccccc23)c2c1C=CC(C)(C)O2
HepG2 [1]
  pIC50: < 5.00

## CCn1ccc2ccc(/C=C/C(=O)c3ccc(OC)c4c3OC(C)(C)C=C4)cc21
HepG2 [1]
  pIC50: < 5.00

## Cn1ccc2cc(/C=C/C(=O)c3ccc(OS(=O)(=O)c4cccc(C(F)(F)F)c4)c4c3OC(C)(C)C=C4)ccc21
HepG2 [1]
  pIC50: 5.81

## COc1cc([N+](=O)[O-])ccc1S(=O)(=O)Oc1ccc(C(=O)/C=C/c2ccc3c(ccn3C)c2)c2c1C=CC(C)(C)O2
HepG2 [1]
  pIC50: 6.24

## COc1ccc(C(=O)/C=C/c2cccc3ccn(Cc4cccc(F)c4)c23)c2c1C=CC(C)(C)O2
HepG2 [1]
  pIC50: < 5.00

## COCn1cc(/C=C/C(=O)c2ccc(OC)c3c2OC(C)(C)C=C3)c2ccccc21
HepG2 [1]
  pIC50: 5.33

## CC(=O)Oc1ccc(C(=O)/C=C/c2ccc3c(ccn3C)c2)c2c1C=CC(C)(C)O2
HepG2 [1]
  pIC50: 6.28

## COc1ccc(C(=O)/C=C/c2ccc3ccn(Cc4cccc(F)c4)c3c2)c2c1C=CC(C)(C)O2
HepG2 [1]
  pIC50: < 5.00

## CCn1cc(/C=C/C(=O)c2ccc(OC)c3c2OC(C)(C)C=C3)c2ccccc21
HepG2 [1]
  pIC50: 5.52

## COc1ccc(C(=O)/C=C/c2ccc3ccn(Cc4cccc(Br)c4)c3c2)c2c1C=CC(C)(C)O2
HepG2 [1]
  pIC50: < 5.00

## Cn1ccc2cc(/C=C/C(=O)c3ccc(OS(=O)(=O)c4cc(F)cc(F)c4)c4c3OC(C)(C)C=C4)ccc21
HepG2 [1]
  pIC50: 6.16

## COc1ccc(C(=O)/C=C/c2ccc3ccn(C)c3c2)c2c1C=CC(C)(C)O2
HepG2 [1]
  pIC50: 5.05

## CCCOc1ccc(C(=O)/C=C/c2ccc3c(ccn3C)c2)c2c1C=CC(C)(C)O2
HepG2 [1]
  pIC50: 6.34

## Cc1ccc(S(=O)(=O)Oc2ccc(C(=O)/C=C/c3ccc4c(ccn4C)c3)c3c2C=CC(C)(C)O3)cc1
HepG2 [1]
  pIC50: 6.07

## CC(C)C(=O)Oc1ccc(C(=O)/C=C/c2ccc3c(ccn3C)c2)c2c1C=CC(C)(C)O2
HepG2 [1]
  pIC50: 6.43

## Cn1ccc2cc(/C=C/C(=O)c3ccc(OS(=O)(=O)c4ccc(Br)cc4C(F)(F)F)c4c3OC(C)(C)C=C4)ccc21
HepG2 [1]
  pIC50: 6.21

## COc1ccc(C(=O)/C=C/c2cccc3c2ccn3C)c2c1C=CC(C)(C)O2
HepG2 [1]
  pIC50: 5.56

## COc1ccc(C(=O)/C=C/c2cn(Cc3ccccc3Br)c3ccccc23)c2c1C=CC(C)(C)O2
HepG2 [1]
  pIC50: < 5.00
